Only some compounds are listed: those with a hit (about 1.9% of all), similar ones and a draw of the others.
XiGFP reactiv: X-chromosome reactivation activator | XiGFP mouse fibroblasts, % GFP-positive cells imaging, 3 d; cells co-treated with 5-aza-dC sensitizer; scaled so ellipticine positive control = 100% | AID 743238 | activation, % at 7.58 µM | actives 0.055% (n = 360,000);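 active = mean normalized replicate activation at least 10% and every replicate at or above 10%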;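 also: 0% = median of on-plate neutral control wells and 100% = ellipticine 6 µM median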
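System: 68-5-11 XiGFP fibroblast line; Timing: 3 days compound exposure; Compound dosing: one concentration, pinned; Benchmarks: positive control ellipticine, 6 µM final; Buffer or medium: DMEM containing 5-aza-dC.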
PGC1a acetyl inh: PGC1a acetylation modulation, inhibitor mode; actives 0.17% (n = 350,000); inhibition, % at 15.6 µM; U2OS PGC1a acetylation, AlphaScreen anti-acetyl-lysine; with virally co-expressed GCN5 acetyltransferase;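 active = every replicate shows inhibition of at least 40%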;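 also: 0% = neutral control wells and 100% = positive control wells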
F508del corr: CFTR F508del correction in bronchial cells; CFBE cells, YFP halide quenching; stimulated with forskolin plus potentiator P3; % fluorescence drop versus neutral controls; activity (quench increase), % at 7.58 µM; actives 0.36% (n = 350,000); AID 720511;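 active = mean added fluorescence quench of at least 8% versus neutral control, with both replicates also reaching 8%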;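 also: cells transiently co-express mutant CFTR-F508del with the halide-sensitive YFP; corrector assay measuring rescue of mutant channel to the surface after 24 h compound exposure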
Cneo AK release: Cryptococcus neoformans lysis via adenylate kinase release | actives 0.2% (n = 360,000) | C. neoformans lysis, adenylate kinase release luminescence, 4 h; normalised: neutral wells 0, clomiphene wells 100 | lysis activity, % at 15 µM;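 active = mean lysis activity across replicates of at least 80%, whatever share of replicates individually reach that level; inactive = mean lysis activity below 80%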
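Test system: log-phase Cryptococcus neoformans yeast cells; Quantity: yeast cell density of 5 × 10^6 cells/mL; Buffer or medium: YPD; Doses: single compound concentration per well; Timing: 4 h at 37 °C static, read 1 h later; Measured by: AK luminescence; Read-out basis: lysis from increased AK signal; Control set: Clomiphene as positive control.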
DENV2 CPE: inhibitors of DENV2 cytopathic effect. DENV2-infected cells, cytopathic effect rescue, plate reader. CPE inhibition, % at 9.99 µM. actives 1.7% (n = 350,000). AID 651640; in the data active = CPE inhibition above about 20%, passing the limit was not always enough; tested in BHK-21 cells;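 also: 0% = median of neutral control wells and 100% = median of positive control wells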
FN deposit inh: fibronectin deposition inhibition; inhibition, % at 12.6 µM; AH1F fibroblasts, Alexa488-fibronectin deposition fluorescence, overnight; actives 0.086% (n = 350,000);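 active = mean inhibition across replicates of 30% or more, regardless of how many single replicates reach that level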;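 also: positive control wells lacked labelled fibronectin entirely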
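Material: AH1F fibroblast monolayer depositing Alexa488-labelled fibronectin into matrix | Input: 10000 AH1F cells/well | Medium: DMEM plus 2% serum, read in PBS | Reagent: Alexa488-fibronectin, 24 nM final in well | Compound dosing: One dose per compound, pinned | Schedule: 1 h adhesion, overnight exposure | Measured by: Fluorescence at 485 nm excitation, 525 nm emission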
Active calls of the source: *; u = inconclusive; x = no result given; ! = not confirmed by another sample.

SMILES | XiGFP reactiv | PGC1a acetyl inh | F508del corr | Cneo AK release | DENV2 CPE | FN deposit inh
Cc1noc(C)c1NC(=O)N(C)C[C@@H]1Oc2ccc(NC(=O)Nc3ccc(F)cc3)cc2CC(=O)N([C@H](C)CO)C[C@H]1C | 0 | 3 | 1 | x | -1 | x
OCCNCCCCOc1cccc(Br)c1 | 0 | x | 0 | x | 39* | 7
Nc1nnc(CC(=O)N/N=C/c2ccccc2OCc2ccc(F)cc2)s1 | 0 | 61* | -2 | -3 | 4 | 10
O=C(CC1CC1)N[C@H]1CC[C@@H](CCNS(=O)(=O)c2ccc(Cl)cc2)O[C@@H]1CO | 0 | 67* | 0 | 3 | 1 | -8
O=C(c1ccccc1)N1CC(=O)N2[C@H](CO)[C@H](c3ccc(C#CCC4CCCC4)cc3)[C@@H]2C1 | 0 | -2 | 3 | x | 21* | x
COc1cccc(NC(=O)N(C)C[C@@H]2OCc3cnnn3CCCC(=O)N([C@@H](C)CO)C[C@@H]2C)c1 | 2 | 5 | -3 | 50 | 79* | 11
C[C@H]1CCCCO[C@H](CN(C)S(=O)(=O)c2cccs2)[C@@H](C)CN([C@@H](C)CO)C(=O)c2cc(NS(=O)(=O)c3ccc(F)cc3)ccc2O1 | 0 | -8 | 2 | -2 | 9 | 3
CC1=NN(c2ccc(C)c(C)c2)C(=O)/C1=C\C=C\c1ccc([N+](=O)[O-])o1 | 0 | 59* | -4 | x | 3 | 0
CCOC(=O)c1ccc(NC(=O)C2=C(C)Nc3nc(CCCO)nn3C2c2cccc(C)c2)cc1 (configuration not stated) | 0 | x | -4 | -3 | 73* | -6
CC(C)(C)C1c2[nH]c3ccccc3c2CCN1CCCn1cccn1 (configuration not stated) | 0 | -5 | x | -1 | x | 1
C[C@@H]1CN([C@H](C)CO)C(=O)Cc2cc(NC(=O)Nc3ccccc3)ccc2O[C@@H]1CN(C)Cc1ccc(C(=O)O)cc1 | x | -1 | -2 | -1 | u | x
C[C@H](CO)N1C[C@H](C)[C@H](CN(C)Cc2ccccc2)Oc2ncc(-c3cccnc3)cc2C1=O | 1 | 4 | 0 | x | x | 2
OC[C@H]1[C@@H](c2ccc(-c3cccc(F)c3)cc2)[C@H]2CN(Cc3cncnc3)CCCCN21 | 0 | -1 | 0 | -2 | u | 6
CC1(C(=O)NCc2cc(F)cc(C(F)(F)F)c2)C=CC2(CCCCC2)N1C(=O)c1ccccc1 (configuration not stated) | 0 | -12 | -4 | -1 | 100* | 9
C[C@H](CO)N1C[C@H](C)[C@@H](CN(C)C(=O)Nc2ccc(C(F)(F)F)cc2)Oc2ccc(NC(=O)C3CCCCC3)cc2CC1=O | 0 | 9 | 1 | -6 | 0 | x
CCCN1C(=O)/C(=C\C=C2\N(CC)c3ccccc3C2(C)C)SC1=S | 0 | 5 | 16* | 1 | 0 | -20
COc1cc(CO)cc(I)c1O[C@H]1C=C(C(=O)NCCO)C[C@@H](N(CC2CCCCC2)C(=O)c2cc3ccccc3oc2=O)[C@@H]1O | x | 12 | 0 | 92* | -11 | x
COc1ccc(C(CNC(=O)c2cccc3cccnc23)N(C)C)cc1 (configuration not stated) | 0 | -17 | -1 | -1 | 46* | -8
CCCC#Cc1ccc2c(c1)O[C@@H](CN(C)C(=O)C1CCCCC1)[C@H](C)CN([C@H](C)CO)S2(=O)=O | 0 | 3 | 0 | x | x | x
C[C@H]1CN([C@@H](C)CO)C(=O)c2cc(-c3ccccc3)cnc2O[C@@H]1CN(C)C(=O)C1CCCCC1 | -1 | -1 | 0 | x | 47* | x
CCCC(=O)Nc1ccc2c(c1)C(=O)N(C)C[C@@H](OC)[C@@H](C)CN(Cc1ccc(-c3ccccn3)cc1)[C@H](C)CO2 | 0 | -4 | 1 | -1 | 27* | -6
C[C@H](CO)N1C[C@H](C)[C@H](CN(C)Cc2ccc(Oc3ccccc3)cc2)Oc2cc(-c3ccncc3)ccc2S1(=O)=O | -1 | -11 | 4 | -6 | -33 | -3
COc1ccc(S(=O)(=O)N(C)C[C@H]2Oc3c(NC(=O)NC4CCCCC4)cccc3C(=O)N([C@H](C)CO)C[C@@H]2C)cc1 | -1 | 10 | 2 | 0 | 70*! | 0
C[C@H](CO)N1C[C@H](C)[C@@H](CN(C)Cc2ccc3c(c2)OCO3)Oc2c(NS(=O)(=O)c3ccc(Cl)cc3)cccc2C1=O | 0 | 3 | -1 | x | -7 | x

Assay outcomes (PubChem)
